Shown are actives, neighbours in structure and some others; about 2.4% of the full set was active somewhere.
Myeloid diff 2 = myeloid differentiation induction; ER-HoxA9 myeloid progenitors, lysozyme-GFP differentiation, flow cytometry; calls only at 10 µM; 360,000 tested, 1% active; AID 624256;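 active = normalized GFP-positive differentiation at or above the plate's own cutoff, the solvent-only control mean plus 3 SD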;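 note: cells exposed to compound for four days before flow analysis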
CendR NRP1 mod = alters CendR peptide binding to human NRP-1; FAM-RPARPAR peptide binding to NRP-1, fluorescence polarization; inhibition, % at 25 µM; 360,000 tested, 0.85% active; AID 602438;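 active = inhibition or corrected inhibition above about 18%, plus a signal ratio from 0.5 to 1.5, limit read from the data, passing the limit was not always enough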
MT1-MMP act inh = blocks activation of human MT1-MMP | P50281 | HT1080 RFP-PRO-GFP cells, GFP/RFP ratio fluorescence, overnight; percent of plate control window, DMSO zero | GFP/RFP ratio change, % at 20 µM | 360,000 tested, 0.061% active;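 active = GFP/RFP ratio change of at least 30% with cell ATP level not reduced by more than half and red fluorescence within 50% of control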
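Test system: HT1080 RFP-PRO-GFP cells; Benchmarks: DMSO and RFP-L50D-GFP cell wells; Timing: cells overnight before dosing, compound overnight, 37 °C, 5% CO2; Compound: one 20 µM compound dose with 1% DMSO; Read-out: GFP/RFP fluorescence ratio.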
MIN6 prolif-1 = MIN6 beta-cell proliferation induction; MIN6 cells proliferation, ATPlite luminescence, 48 h; cells starved in 0.2% serum; 100% = growth in 10% serum; proliferation, % at 10 µM; 330,000 tested, 0.29% active; AID 2380;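 active = compounds whose signal lies at least 3.5 SD above the mean of all wells on their plate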;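 note: 0% = DMSO-treated cells in low-serum medium and 100% = 10% serum control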
DAGLB inhibitor = diacylglycerol lipase beta (human) inhibition | HEK293T DAGLB membrane lysate, EnzChek fluorogenic substrate | inhibition, % at 5.17 µM | 340,000 tested, 0.059% active | AID 504411; in the data active = inhibition above about 34%;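 note: 0% = enzyme with vehicle and 100% = wells lacking enzyme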
SENP1 FRET inh = inhibitors of human SENP1 SUMO protease catalytic domain; Q9P0U3; recombinant SENP1 catalytic domain, CyPet-SUMO1-YPet FRET cleavage; inhibition, % at 10 µM; 360,000 tested, 0.21% active;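 active = inhibition at least 30% at 10 µM, raw YFP signal under a set limit, fluorescence ratio 0.5 to 1.5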;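 note: 0% = enzyme with DMSO and 100% = no enzyme wells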
Target sequence (Q9P0U3 419-644 limits assumed): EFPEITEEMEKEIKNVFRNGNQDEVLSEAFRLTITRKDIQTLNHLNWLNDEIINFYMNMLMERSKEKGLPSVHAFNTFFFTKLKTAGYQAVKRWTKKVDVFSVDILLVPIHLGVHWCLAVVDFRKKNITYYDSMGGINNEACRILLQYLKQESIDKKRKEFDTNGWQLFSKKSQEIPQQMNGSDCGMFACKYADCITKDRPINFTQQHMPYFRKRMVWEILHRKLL
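Assay system: hSENP1 catalytic domain, recombinant. Amount: SENP1 enzyme, 20 pM final. Schedule: 50 min reaction, RT, dark. Technique: FRET, CFP and YFP emission. Control set: no-enzyme wells low, DMSO-plus-enzyme wells high control.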
MIN6 prolif-2 = confirmation of inducers of beta-cell replication in MIN6 cells; shares compounds with MIN6 prolif-1; MIN6 beta-cell proliferation, ATPlite luminescence, 48 h; cells kept in 0.2% serum; scaled between 0.2% and 10% serum; proliferation increase, % at 50 µM; 920 tested, under 10 active; AID 463095;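 active = proliferation increase above 40% at any of the four tested concentrations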
* = called active by the depositor; i = inactive; / = no result given; + = active, no number.

SMILES	Myeloid diff 2	CendR NRP1 mod	MT1-MMP act inh	MIN6 prolif-1	DAGLB inhibitor	SENP1 FRET inh	MIN6 prolif-2
CCN(CC)S(=O)(=O)c1ccc(N2CCOCC2)c(NC(=O)c2c3c(nc4ccccc24)CCC3)c1	i	24	-2	7.6*	0	-124	-1
CCO[C@H]1OC(C(=O)NCc2ccccc2)=C[C@@H](c2ccccc2)[C@@H]1CCCO	i	7	-1	0	-1	2	/
O=C(COc1ccccc1Cl)Nc1ccc(S(=O)(=O)Nc2ccccn2)cc1	i	6	1	0.0*	0	1	1
Cc1ccc(Nc2nc(C)c(CCC(C)C)c(=O)[nH]2)cc1	i	5	2	0	1	1	/
Cc1c(CN2CCC(n3nccc3NC(=O)C3CC3)CC2)[nH]c2ccccc12	i	-3	-2	5	0	-11	/
Cc1ccccc1CSc1nnc(-c2cccs2)n1Cc1ccco1	i	-1	3	-3	0	-2	/
Nc1nc2c(s1)CCc1ccccc1-2	i	-1	-3	-7	2	-1	/
CC(C)Cc1nc2n[nH]c(N)c2c2c1CCC2	i	-5	10	0.0*	2	-2	2
C[C@H](CO)N1C[C@H](C)[C@@H](CN(C)C(=O)c2ccccc2)OCc2cnnn2CCCC1=O	i	1	1	/	0	-1	/
CCCCNC(=O)C[C@@H]1C[C@@]2(C(=O)OC)CC(C)(C)CC=C2N(Cc2ccc3c(c2)OCO3)C1=O	i	-11	0	/	/	1	/
CCOc1ccccc1C(=O)NCC(=O)Nc1ncccc1C	i	8	-1	12*	-4	-2	-1
C/C(=N/NC(=O)c1ccc(Br)s1)c1ccncc1	i	-4	-10	15*	-3	0	3
CCOc1ccc(Nc2nc(C)cc(C)c2C#N)cc1	i	-14	-3	6.3*	-2	2	2
CCOc1ccccc1CNC(=O)CNC(=O)c1cccs1	i	10	-1	17*	0	0	1
CCCn1c(N)c(C(=O)COC(=O)/C=C/c2ccc(OC(F)F)c(OC)c2)c(=O)[nH]c1=O	i	18	-2	7.4*	3	-1	-1
CCOc1ccc(C(=O)NCC(=O)OCCCC(=O)c2ccc(F)cc2)cc1OCC	i	-5	2	14*	2	1	-2
Nc1nnc(SCC(=O)c2ccc3c(c2)NC(=O)CO3)s1	i	2	3	-1	-1	4	/
COc1ccc([N+](=O)[O-])cc1NCc1cccnc1	i	10	1	11*	-3	6	2
COc1ccc(C(=O)NNC(=O)c2ccccn2)cc1	i	12	3	-6	3	7	/
CS(=O)(=O)N1CCC(C(=O)Nc2ccc(F)cc2F)CC1	i	5	10	5.7*	-2	2	1
COC(=O)c1ccc(CO/N=C/c2ccc(OC)cc2OC)cc1	i	-4	4	8.0*	-15	2	0
COc1ccc(/C=N/n2c(SC)nnc(C(C)(C)C)c2=O)cc1OC	i	1	5	2	-2	0	/
COC(=O)CCCC1=CC2=C(c3ccccc3)C(=O)C(C)(OC(=O)C3CCCC3)C(=O)C2=CN1CC1CC1 (stereo unspecified)	i	6	2	-8	2	-11	/
COc1ccc(-n2c(C)nnc2SCC(=O)NC2CC2)cc1	i	8	2	1	0	4	/
COc1ccc(/C=N/NC(=O)c2ccccc2O)cc1CN1CCOCC1	i	6	-3	0	2	2	/
SMILES	Myeloid diff 2	CendR NRP1 mod	MT1-MMP act inh	MIN6 prolif-1	DAGLB inhibitor	SENP1 FRET inh	MIN6 prolif-2
O=C(COC(=O)C1(c2ccccc2F)CCCC1)N1CCOCC1	i	8	-1	0	-2	1	/
CCCCn1nc(C(=O)N(C)Cc2nc3ccccc3c(=O)[nH]2)c2ccccc2c1=O	i	-8	-2	/	-1	-1	/
Cc1ccccc1C(=O)Nc1nnc(S(=O)(=O)N2CCCCC2)s1	i	1	4	-1	5	-1	/
CCOC(=O)c1c(C)oc2c1c(C=NC1CCS(=O)(=O)C1)c(O)c1ccccc12 (stereo unspecified)	i	-7	3	/	0	-52	/
CCN1C2=C(C(=O)CCC2)C(c2ccc(O)c(Br)c2)C2=C1CCCC2=O	i	4	-9	2	0	-77	/
O=C(CCNC(=O)N1CC(=O)Nc2ccccc21)Nc1ccc(F)c(Cl)c1	i	18	3	4.9*	0	-1	-2
CCC(=O)Nc1c(OC(=O)CC)ccc2c(C)cc(=O)oc12	i	-2	-1	13*	-2	-80	2
O=C1CN(S(=O)(=O)c2ccccc2)c2ccccc2N1	i	8	1	13*	1	-1	-1
COc1ccc(C(=O)Nc2nc(C)cc(C)n2)cc1	i	4	2	0	0	0	/
CCCC(=O)N(CCN(C(=O)CCC)c1ccccc1)c1ccccc1	i	-5	5	8.8*	0	-1	-3
CCCCc1n[nH]c2c1/C(=N/OCC)CC(C)(C)C2	i	-4	-1	9.1*	/	2	-6
COc1ccc(OCc2cc(C(=O)N(Cc3nccn3C)C(C)C)no2)c2ccccc12	i	2	-4	12*	4	0	-6
c1cnc2ccc(-n3ccnc3)cc2c1	i	13	-9	/	/	0	/
COC(=O)C1=C(Cn2cnc3ccccc32)NC(=O)NC1c1cc(C)ccc1C (stereo unspecified)	i	-6	-7	5.4*	1	-1	-6
Oc1ccccc1-c1nc(N2CCCC2)c2ccccc2n1	i	-1	-2	7.0*	-4	3	6

Assay outcomes as filed in PubChem.
